Measured values taken from ChEMBL document CHEMBL4689842, “EUbOPEN Chemogenomics Library wave 1” (2021).

Test system: HEK-293T
Experiment: Multiplex assay against HEK293T;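 for Population Tubulin-Different-Phenotype (%): share of the cells with healthy nuclei that show this phenotype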
Type: toxicity, cell-based
Settings: human
In short: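 Imaging took place on a CQ1 microscope at 37°C and 5% CO2 once compound had been added to live cells stained at seeding with Hoechst33342, BioTracker Green Microtubule Cytoskeleton Dye, MitoTracker Red and Annexin V Alexa Fluor 680. CellPathfinder machine-learning gating classed cells as Hoechst high-intensity objects or normal cells, classed normal cells as having healthy, pyknosed or fragmented nuclei, and classed pyknosed cells as mitotic or apoptotic. Tubulin, mitochondrial-mass and membrane-permeability phenotypes are per cents of the healthy-nucleus cells.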

[1] = 12 h, 1 µM, compound concentration 1 uM, replicate 1
[2] = 12 h, 1 µM, compound concentration 1 uM, replicate 2
[3] = 12 h, 10 µM, compound concentration 10 uM, replicate 1
[4] = 12 h, 10 µM, compound concentration 10 uM, replicate 2
[5] = 24 h, 1 µM, compound concentration 1 uM, replicate 1
[6] = 24 h, 1 µM, compound concentration 1 uM, replicate 2
[7] = 24 h, 10 µM, compound concentration 10 uM, replicate 1
[8] = 24 h, 10 µM, compound concentration 10 uM, replicate 2
[9] = 48 h, 1 µM, compound concentration 1 uM, replicate 1
[10] = 48 h, 1 µM, compound concentration 1 uM, replicate 2
[11] = 48 h, 10 µM, compound concentration 10 uM, replicate 1
[12] = 48 h, 10 µM, compound concentration 10 uM, replicate 2

## COc1cc2ncnc(Nc3ccc(F)c(Cl)c3)c2cc1NC(=O)/C=C/CN1CCCCC1 [DACOMITINIB ANHYDROUS]
[1]
  Population Apoptotic (%): 34%
  Population Fragmented Nuclei (%): 28%
  Population Healthy Nuclei (%): 32%
  Population Hoechst High Intensity Objects (%): 24%
  Population Membrane Permeable-Phenotype (%): 18%
  Population Mitochondria Different-Phenotype (%): 41%
  Population Mitotic Cells (%): 65%
  Population Normal (%): 75%
  Population Pyknosed Nuclei (%): 38%
  Population Tubulin-Different-Phenotype (%): 72%
  Total Cell Count: 554
[2]
  Population Apoptotic (%): 13%
  Population Fragmented Nuclei (%): 5%
  Population Healthy Nuclei (%): 83%
  Population Hoechst High Intensity Objects (%): 4%
  Population Membrane Permeable-Phenotype (%): 7%
  Population Mitochondria Different-Phenotype (%): 36%
  Population Mitotic Cells (%): 86%
  Population Normal (%): 95%
  Population Pyknosed Nuclei (%): 10%
  Population Tubulin-Different-Phenotype (%): 66%
  Total Cell Count: 1314
[3]
  Population Apoptotic (%): 14%
  Population Fragmented Nuclei (%): 14%
  Population Healthy Nuclei (%): 69%
  Population Hoechst High Intensity Objects (%): 12%
  Population Membrane Permeable-Phenotype (%): 4%
  Population Mitochondria Different-Phenotype (%): 6%
  Population Mitotic Cells (%): 85%
  Population Normal (%): 87%
  Population Pyknosed Nuclei (%): 15%
  Population Tubulin-Different-Phenotype (%): 5%
  Total Cell Count: 670
[4]
  Population Apoptotic (%): 12%
  Population Fragmented Nuclei (%): 5%
  Population Healthy Nuclei (%): 89%
  Population Hoechst High Intensity Objects (%): 2%
  Population Membrane Permeable-Phenotype (%): 2%
  Population Mitochondria Different-Phenotype (%): 11%
  Population Mitotic Cells (%): 87%
  Population Normal (%): 97%
  Population Pyknosed Nuclei (%): 5%
  Population Tubulin-Different-Phenotype (%): 6%
  Total Cell Count: 1444
[5]
  Population Apoptotic (%): 39%
  Population Fragmented Nuclei (%): 27%
  Population Healthy Nuclei (%): 34%
  Population Hoechst High Intensity Objects (%): 22%
  Population Membrane Permeable-Phenotype (%): 9%
  Population Mitochondria Different-Phenotype (%): 63%
  Population Mitotic Cells (%): 60%
  Population Normal (%): 77%
  Population Pyknosed Nuclei (%): 37%
  Population Tubulin-Different-Phenotype (%): 73%
  Total Cell Count: 532
[6]
  Population Apoptotic (%): 6%
  Population Fragmented Nuclei (%): 16%
  Population Healthy Nuclei (%): 79%
  Population Hoechst High Intensity Objects (%): 3%
  Population Membrane Permeable-Phenotype (%): 6%
  Population Mitochondria Different-Phenotype (%): 13%
  Population Mitotic Cells (%): 93%
  Population Normal (%): 96%
  Population Pyknosed Nuclei (%): 4%
  Population Tubulin-Different-Phenotype (%): 54%
  Total Cell Count: 1906
[7]
  Population Apoptotic (%): 18%
  Population Fragmented Nuclei (%): 11%
  Population Healthy Nuclei (%): 79%
  Population Hoechst High Intensity Objects (%): 6%
  Population Membrane Permeable-Phenotype (%): 10%
  Population Mitochondria Different-Phenotype (%): 3%
  Population Mitotic Cells (%): 81%
  Population Normal (%): 94%
  Population Pyknosed Nuclei (%): 9%
  Population Tubulin-Different-Phenotype (%): 10%
  Total Cell Count: 800
[8]
  Population Apoptotic (%): 4%
  Population Fragmented Nuclei (%): 18%
  Population Healthy Nuclei (%): 78%
  Population Hoechst High Intensity Objects (%): 2%
  Population Membrane Permeable-Phenotype (%): 4%
  Population Mitochondria Different-Phenotype (%): 1%
  Population Mitotic Cells (%): 95%
  Population Normal (%): 97%
  Population Pyknosed Nuclei (%): 2%
  Population Tubulin-Different-Phenotype (%): 5%
  Total Cell Count: 2468

## C=C1/C(=C\C=C2/CCC[C@]3(C)[C@@H]([C@H](C)/C=C/[C@H](C)C(C)C)CC[C@@H]23)C[C@@H](O)C[C@@H]1O [DOXERCALCIFEROL]
[1]
  Population Apoptotic (%): 53%
  Population Fragmented Nuclei (%): 17%
  Population Healthy Nuclei (%): 26%
  Population Hoechst High Intensity Objects (%): 23%
  Population Membrane Permeable-Phenotype (%): 3%
  Population Mitochondria Different-Phenotype (%): 78%
  Population Mitotic Cells (%): 46%
  Population Normal (%): 76%
  Population Pyknosed Nuclei (%): 55%
  Population Tubulin-Different-Phenotype (%): 12%
  Total Cell Count: 156
[2]
  Population Apoptotic (%): 10%
  Population Fragmented Nuclei (%): 7%
  Population Healthy Nuclei (%): 44%
  Population Hoechst High Intensity Objects (%): 2%
  Population Membrane Permeable-Phenotype (%): 4%
  Population Mitochondria Different-Phenotype (%): 11%
  Population Mitotic Cells (%): 89%
  Population Normal (%): 97%
  Population Pyknosed Nuclei (%): 48%
  Population Tubulin-Different-Phenotype (%): 11%
  Total Cell Count: 240
[3]
  Population Apoptotic (%): 50%
  Population Fragmented Nuclei (%): 15%
  Population Healthy Nuclei (%): 25%
  Population Hoechst High Intensity Objects (%): 16%
  Population Membrane Permeable-Phenotype (%): 2%
  Population Mitochondria Different-Phenotype (%): 71%
  Population Mitotic Cells (%): 49%
  Population Normal (%): 83%
  Population Pyknosed Nuclei (%): 59%
  Population Tubulin-Different-Phenotype (%): 34%
  Total Cell Count: 180
[4]
  Population Apoptotic (%): 13%
  Population Fragmented Nuclei (%): 7%
  Population Healthy Nuclei (%): 35%
  Population Hoechst High Intensity Objects (%): 3%
  Population Membrane Permeable-Phenotype (%): 6%
  Population Mitochondria Different-Phenotype (%): 20%
  Population Mitotic Cells (%): 86%
  Population Normal (%): 96%
  Population Pyknosed Nuclei (%): 56%
  Population Tubulin-Different-Phenotype (%): 23%
  Total Cell Count: 211
[5]
  Population Apoptotic (%): 52%
  Population Fragmented Nuclei (%): 22%
  Population Healthy Nuclei (%): 27%
  Population Hoechst High Intensity Objects (%): 23%
  Population Membrane Permeable-Phenotype (%): 0%
  Population Mitochondria Different-Phenotype (%): 63%
  Population Mitotic Cells (%): 47%
  Population Normal (%): 76%
  Population Pyknosed Nuclei (%): 50%
  Population Tubulin-Different-Phenotype (%): 30%
  Total Cell Count: 170
[6]
  Population Apoptotic (%): 10%
  Population Fragmented Nuclei (%): 7%
  Population Healthy Nuclei (%): 59%
  Population Hoechst High Intensity Objects (%): 3%
  Population Membrane Permeable-Phenotype (%): 9%
  Population Mitochondria Different-Phenotype (%): 5%
  Population Mitotic Cells (%): 89%
  Population Normal (%): 96%
  Population Pyknosed Nuclei (%): 32%
  Population Tubulin-Different-Phenotype (%): 12%
  Total Cell Count: 305
[7]
  Population Apoptotic (%): 39%
  Population Fragmented Nuclei (%): 20%
  Population Healthy Nuclei (%): 26%
  Population Hoechst High Intensity Objects (%): 18%
  Population Membrane Permeable-Phenotype (%): 7%
  Population Mitochondria Different-Phenotype (%): 78%
  Population Mitotic Cells (%): 60%
  Population Normal (%): 81%
  Population Pyknosed Nuclei (%): 52%
  Population Tubulin-Different-Phenotype (%): 58%
  Total Cell Count: 191
[8]
  Population Apoptotic (%): 25%
  Population Fragmented Nuclei (%): 9%
  Population Healthy Nuclei (%): 56%
  Population Hoechst High Intensity Objects (%): 1%
  Population Membrane Permeable-Phenotype (%): 10%
  Population Mitochondria Different-Phenotype (%): 7%
  Population Mitotic Cells (%): 74%
  Population Normal (%): 98%
  Population Pyknosed Nuclei (%): 34%
  Population Tubulin-Different-Phenotype (%): 37%
  Total Cell Count: 255
[9]
  Population Apoptotic (%): 46%
  Population Fragmented Nuclei (%): 19%
  Population Healthy Nuclei (%): 33%
  Population Hoechst High Intensity Objects (%): 16%
  Population Membrane Permeable-Phenotype (%): 0%
  Population Mitochondria Different-Phenotype (%): 34%
  Population Mitotic Cells (%): 53%
  Population Normal (%): 83%
  Population Pyknosed Nuclei (%): 47%
  Population Tubulin-Different-Phenotype (%): 36%
  Total Cell Count: 180
[10]
  Population Apoptotic (%): 9%
  Population Fragmented Nuclei (%): 7%
  Population Healthy Nuclei (%): 81%
  Population Hoechst High Intensity Objects (%): 3%
  Population Membrane Permeable-Phenotype (%): 4%
  Population Mitochondria Different-Phenotype (%): 2%
  Population Mitotic Cells (%): 90%
  Population Normal (%): 97%
  Population Pyknosed Nuclei (%): 11%
  Population Tubulin-Different-Phenotype (%): 14%
  Total Cell Count: 601
[11]
  Population Apoptotic (%): 42%
  Population Fragmented Nuclei (%): 23%
  Population Healthy Nuclei (%): 35%
  Population Hoechst High Intensity Objects (%): 17%
  Population Membrane Permeable-Phenotype (%): 5%
  Population Mitochondria Different-Phenotype (%): 35%
  Population Mitotic Cells (%): 57%
  Population Normal (%): 82%
  Population Pyknosed Nuclei (%): 40%
  Population Tubulin-Different-Phenotype (%): 33%
  Total Cell Count: 193
[12]
  Population Apoptotic (%): 22%
  Population Fragmented Nuclei (%): 9%
  Population Healthy Nuclei (%): 79%
  Population Hoechst High Intensity Objects (%): 2%
  Population Membrane Permeable-Phenotype (%): 6%
  Population Mitochondria Different-Phenotype (%): 4%
  Population Mitotic Cells (%): 77%
  Population Normal (%): 97%
  Population Pyknosed Nuclei (%): 11%
  Population Tubulin-Different-Phenotype (%): 24%
  Total Cell Count: 475
